In all, about 1,300 compounds went through this assay and about 40 (3%) were called active. The list is a sample of the results. Potency and affinity values are given separately. Values without a mark were called inactive. How the calls were made is not given here.

These results are taken from PubChem BioAssay AID635 (SRMLSC, 2007).

A short description of the assay: growth inhibition of wild-type E. coli BW25113 pool, dose response, OD615 (AID 635).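 Further: growth measured after 20 h with compound at 37 °C.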 The conditions noted are these: pooled mutant strains; at 100 µM (top of the series). The method, boiled down: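 Material: Keio BW25113 knockout pool, 1,275 strains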
In the case of `O=C1OC(c2ccc(O)cc2)(c2ccc(O)cc2)c2ccccc21`, the growth inhibition is 0.54%.

As for `Cc1ccc2[nH]c(=O)c(C(c3nnnn3C3CCCC3)N(Cc3cccnc3)Cc3ccco3)cc2c1` (stereo unspecified), the growth inhibition was 0.6%.

On to `COc1ccc(Oc2cn[nH]c2-c2ccc(O)cc2O)cc1`, for which the growth inhibition is -1.15%.

On to `COc1cccc(NC(=O)N2CCN(c3cccc(C)c3C)CC2)c1`, for which the growth inhibition was -2.15%.

Take `COc1ccc(OCC(O)Cn2c(=N)n(Cc3ccccc3)c3ccccc32)cc1` (stereo unspecified): the growth inhibition is 12.8%.

With `Cc1cc(NC(=O)Cn2nnc3sc4c(c3c2=O)CCC(C(C)(C)C)C4)no1` (stereo unspecified), the growth inhibition was -1.22%.

`Cc1ccc2c3c1C1(C(=O)N3C(C)(C)CC2C)C(C#N)=C(N)Oc2cc(O)ccc21` (stereo unspecified): the growth inhibition was 4.82%.

In the case of `CCC(C(=O)Nc1ccccc1OC)n1c(C(=O)OC)cc2ccsc21` (stereo unspecified), the growth inhibition is 2.88%.

For the compound `Cc1ccc(-n2c(C)cc(C3N=C(N)Nc4nc5ccccc5n43)c2C)c(C)c1` (stereo unspecified), the growth inhibition is 6.51%.

Take `O=C(COc1ccccc1)Nc1ccccc1N1CCCCC1`: the growth inhibition was -2.29%.

Regarding `O=C(c1ccc(COc2ccc3c(c2)CCC3)o1)N1CCN(c2ccccc2)CC1`, the growth inhibition was -0.73%.

For `CC(C)C(c1nnnn1C1CCCC1)N1c2ccccc2CC1C` (stereo unspecified), the growth inhibition is 0.18%.

Take `Cc1ccc(C2C(S(C)(=O)=O)=C(O)C(=O)N2c2ccccc2)cc1` (stereo unspecified) (tested in a mixture with another compound): the growth inhibition was 3.27%.

As for `CC(C)(C)c1cc(C(F)(F)F)nc(SCCCNC(=O)c2ccco2)n1`, the growth inhibition was 6.78%.

Consider `O=C(CN(C(=O)CNC(=O)c1ccco1)c1ccc(Cl)c(Cl)c1)NC1CCCCC1`, for which the growth inhibition is 1.85%.

Regarding `CC(C)(C)C(=O)Cn1c(=N)n(Cc2ccccc2)c2ccccc21`, the growth inhibition was 1.48%.

`CC(C)OCCCNc1ncnc2c1[nH]c1ccc(F)cc12`: the growth inhibition is -0.56%.

As for `Cc1cc(C)c(C#N)c(SCC(=O)OC2CCCCC2)n1`, the growth inhibition was 4.58%.

`COC(=O)c1[nH]c2cccc(OC)c2c1NC(=O)CN1CC2(C)CC1CC(C)(C)C2` (stereo unspecified): the growth inhibition is 1.93%.

Turning to `CC1CCN(S(=O)(=O)c2cccc(C(=O)NCc3cccs3)c2)CC1`, the growth inhibition was 0.28%.

With `N#Cc1cn(Cc2cccc(Cl)c2)c2ccccc12`, the growth inhibition was 7.22%.

Consider `CCOC(=O)C1CCN(C(c2cccnc2)c2c(NC(=O)c3ccco3)sc(C)c2C)CC1` (stereo unspecified), for which the growth inhibition was -3.15%.

On to `N#Cc1c(N)oc(-c2ccc3c(c2)OCO3)c1-c1ccc2c(c1)OCO2`, for which the growth inhibition was 1.41%.

`Cn1c(CSc2nc3ccccc3s2)nc2ccccc21`: the growth inhibition is -7.99%.

In the case of `COC(=O)c1cccc(-n2nnnc2SCC(=O)Nc2nc3c(s2)CCCC3)c1`, the growth inhibition was -0.44%.

With `CCCn1nnc(NC(=O)COc2ccc(C3CCCCC3)cc2)n1`, the growth inhibition is 6.61%.

Consider `Cc1cccc(NC(=O)CSc2nnc(-c3cc(C)n(-c4ccccc4)c3C)o2)c1C`, for which the growth inhibition is 0.15%.

Take `COc1cc(NS(=O)(=O)c2ccc(NC(=O)COc3ccccc3Cl)cc2)nc(OC)n1`: the growth inhibition is -7.59%.

As for `CCCCCC(=O)Nc1ccccc1N1CCN(c2ccccc2)CC1`, the growth inhibition was 1.48%.

Take `CCCCOc1ccc(S(=O)(=O)N2CCCCCC2)cc1`: the growth inhibition was 3.61%.

With `Cn1cccc1C(=O)Nc1nc(-c2ccccn2)cs1`, the growth inhibition was 1.36%.

Regarding `O=C(Nc1nc2n(n1)C(c1ccc(Cl)cc1)CC(c1ccc(Cl)cc1)N2)c1ccco1` (stereo unspecified), the growth inhibition is 9.43%.

Regarding `O=C(NC12CC3CC(CC(C3)C1)C2)c1ccccc1O`, the growth inhibition is 8.6%.

On to `Clc1ccc(OCc2nc(-c3ccccn3)n[nH]2)cc1`, for which the growth inhibition was 3.08%.

On to `COc1ccc(CN(C(=O)CN2C(=O)COc3ccccc32)C2CCCC2)c(OC)c1`, for which the growth inhibition was 6.95%.

For the compound `CC(=O)c1c(O)cc(C)n(Nc2nc(C)cc(C)n2)c1=O`, the growth inhibition was -5.46%.

`CCn1c(CNc2cccc(Cl)c2)nnc1SCC(=O)OC1CCCCC1`: the growth inhibition was 1.08%.

For `CCOc1ccc(OCCSc2nnnn2C2CCCCC2)cc1`, the growth inhibition was 2.59%.

For `Cc1cccc(Nc2nc(NCc3ccco3)nc(N3CCOCC3)n2)c1`, the growth inhibition is 0.54%.

`COc1ccc(C(C)(C)C)cc1NC(=O)Nc1ccc2c(c1)OCO2`: the growth inhibition is 2.22%.

With `Cc1cc(=O)[nH]c(SCC(=O)Nc2nc(-c3ccccc3)cs2)n1`, the growth inhibition is 4.29%.

For the compound `O=S(=O)(N1CCCCC1)n1c(Cc2ccccc2)nc2ccccc21`, the growth inhibition was 2.59%.

Turning to `Clc1ccc(Cl)c(-c2nn3c(COc4ccccc4)nnc3s2)c1`, the growth inhibition was 2.46%.

With `COc1ccc2nc(NC(=O)C3CCCN(S(=O)(=O)c4cccs4)C3)sc2c1` (stereo unspecified), the growth inhibition is -10.2%.

With `COc1ccc(S(=O)(=O)N(Cc2cccs2)C2CCCC2)cc1`, the growth inhibition is 3.24%.

For the compound `CC(C)CCOC(=O)c1c(N)n(CC2CCCO2)c2nc3ccccc3nc12` (stereo unspecified), the growth inhibition was 4.63%.

For `CCCN(CCC)S(=O)(=O)c1ccc(C(=O)Nc2nnc(-c3cccc(OC)c3)o2)cc1`, the growth inhibition is -1.14%.

As to `CCCCn1nc(NC(=O)c2cccs2)c2cc3ccccc3nc21`, the growth inhibition is -3.62%.

For the compound `Cc1ccc2nc(NC(=O)CNS(=O)(=O)c3ccc(Br)s3)sc2c1`, the growth inhibition is 1.78%.

For `CCn1cc(C(=O)O)c(=O)c2cc(OC)ccc21`, the growth inhibition was -5.37%.

Regarding `Cc1ccc(C(c2nnnn2CCc2ccccc2)N2CCSCC2)cc1` (stereo unspecified), the growth inhibition is -0.97%.

With `COc1ccc(-c2[nH]c(-c3cccc(OC)c3)nc2SCC(=O)NCc2ccco2)cc1`, the growth inhibition was -2.87%.

Consider `CCOC(=O)c1c(NS(=O)(=O)c2cccc(OC)c2)sc2c1CCC2`, for which the growth inhibition is 0.74%.

In the case of `CN(C1CCCCC1)S(=O)(=O)c1ccc(NC(=O)c2ccc(Br)o2)cc1`, the growth inhibition is -1.39%.

`CCn1cc(C(=O)NC2CCCCC2C)c(=O)c2ccc(C)nc21` (stereo unspecified): the growth inhibition was 7.04%.

On to `Cc1ccc(S(=O)(=O)NCCSc2nnnn2-c2cc(C)ccc2C)cc1`, for which the growth inhibition is 1.62%.

For the compound `CCOc1cc(S(=O)(=O)n2cc(-c3ccc(F)cc3)c(N)n2)cc(OCC)c1OCC`, the growth inhibition was -3.17%.

With `O=c1c(-c2nc3ccccc3o2)c2oc3ccccc3n2c2ccccc12`, the growth inhibition was -2.69%.

Turning to `CCOC(=O)N1CCN(c2nc3ccccc3nc2C(C#N)S(=O)(=O)c2ccc(C)cc2)CC1` (stereo unspecified), the growth inhibition is -1.57%.

`CC1Cc2ccccc2N1C(=O)Cn1c(=O)oc2cc(S(=O)(=O)NC3CCCC3)ccc21` (stereo unspecified): the growth inhibition is -2.66%.

As to `CCOC(=O)c1csc(Nc2nc3ccc(F)cc3s2)n1`, the growth inhibition is -0.43%.
